Source: ChEMBL document CHEMBL4020760, “Discovery of a Small Molecule Probe That Post-Translationally Stabilizes the Survival Motor Neuron Protein for the Treatment of Spinal Muscular Atrophy” (J Med Chem, 2017)
In brackets after ≈: the same amount, converted by molar mass. Activity calls are given as the source filed them. The rule behind the calls is not given here.

How the values were obtained:
Renilla = experiment: Effect on renilla recombinant luciferase protein
HEK293 [1] = experiment: Effect on cycloheximide-induced reduction in basal level of polyubiquitinated protein level in HEK293 cells at 1 uM pretreated for 2 hrs followed by cycloheximide addition measured after 6 hrs by SDS-PAGE analysis; assay type: functional, cell-based; conditions: Homo sapiens
Outline: (§1)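 HEK293 cells pretreated 2 h with test compound or MG-132 (1 and 10 μM), then DMSO or cycloheximide (10 μM) added and incubated a further 6 h; final DMSO 0.2%. Lysates run on 4–15% gradient SDS-PAGE; anti-ubiquitin blot for polyubiquitinated proteins, tubulin as loading control.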

HEK293 [2] = experiment: Effect on basal level of polyubiquitinated protein in HEK293 cells at 1 and 10 uM incubated for 2 hrs by SDS-PAGE analysis; assay type: cell-based; conditions: human, hek293, 2 h; outline: as §1
[3] = molecular target: Survival motor neuron protein (Homo sapiens) (UniProt Q16637); experiment: Stabilization of human SMN protein expressed in HEK293 cells expressing SMN2 promoter after 24 hrs by luciferase reporter gene assay relative to control; assay type: cell-based
Outline: (§2)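 SMN2-luc reporter cells seeded at 25,000/well overnight, then treated 24 h with six doses (3-fold serial dilutions, top final 10 or 30 μM), 0.1% DMSO. Firefly and Renilla luciferase read by dual-luciferase assay, normalized to DMSO as percent; EC50 and maximal activation from curves. Mean ± SEM, ≥3 trials.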

Plasma [4] = experiment: Cmax in mouse plasma at 20 mg/kg, ip; assay type: ADME, organism-based; set-up: dose 20 mg/kg, route intraperitoneal; conditions: in vivo
Plasma [5] = experiment: Tmax in mouse plasma at 20 mg/kg, ip; assay type: ADME, organism-based; conditions: in vivo
CYP2A6 = molecular target: T1, CYP2A6 (Homo sapiens, UniProt P11509); experiment: Inhibition of CYP2A6 (unknown origin) at 10 uM; assay type: ADME
T1 sequence (P11509 whole entry): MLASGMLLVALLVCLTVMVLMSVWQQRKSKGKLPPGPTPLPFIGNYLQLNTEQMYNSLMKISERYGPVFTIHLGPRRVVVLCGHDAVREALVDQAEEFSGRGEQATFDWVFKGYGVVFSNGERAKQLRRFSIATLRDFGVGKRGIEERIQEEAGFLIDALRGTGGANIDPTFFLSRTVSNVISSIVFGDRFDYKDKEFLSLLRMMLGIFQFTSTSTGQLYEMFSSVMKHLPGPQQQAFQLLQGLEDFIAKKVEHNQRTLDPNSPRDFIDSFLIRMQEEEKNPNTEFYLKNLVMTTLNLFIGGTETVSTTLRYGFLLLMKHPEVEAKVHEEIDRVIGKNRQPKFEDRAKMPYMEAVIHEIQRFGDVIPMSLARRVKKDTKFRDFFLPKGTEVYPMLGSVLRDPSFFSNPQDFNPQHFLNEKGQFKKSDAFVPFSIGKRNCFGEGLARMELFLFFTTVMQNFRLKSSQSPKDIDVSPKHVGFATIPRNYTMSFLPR

Plasma [6] = experiment: AUC (0 to 24 hrs) in mouse plasma at 20 mg/kg, po; assay type: ADME, organism-based; set-up: dose 20 mg/kg, time < 24 hr, route oral; conditions: in vivo
[7] = Aqueous solubility of the compound at pH 7.4; assay type: physicochemical; conditions: aqueous solution
Outline: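 Kinetic solubility measured in aqueous medium at pH 7.4.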

[8] = molecular target: Survival motor neuron protein (Homo sapiens) (UniProt Q16637); experiment: Stabilization of human SMN protein expressed in HEK293 cells at 10 to 30 uM after 24 hrs by luciferase reporter gene assay; assay type: cell-based; outline: as §2
CYP1A2 = molecular target: T2, CYP1A2 (Homo sapiens, UniProt P05177); experiment: Inhibition of CYP1A2 (unknown origin) at 10 uM; assay type: ADME
T2 sequence (P05177 whole entry): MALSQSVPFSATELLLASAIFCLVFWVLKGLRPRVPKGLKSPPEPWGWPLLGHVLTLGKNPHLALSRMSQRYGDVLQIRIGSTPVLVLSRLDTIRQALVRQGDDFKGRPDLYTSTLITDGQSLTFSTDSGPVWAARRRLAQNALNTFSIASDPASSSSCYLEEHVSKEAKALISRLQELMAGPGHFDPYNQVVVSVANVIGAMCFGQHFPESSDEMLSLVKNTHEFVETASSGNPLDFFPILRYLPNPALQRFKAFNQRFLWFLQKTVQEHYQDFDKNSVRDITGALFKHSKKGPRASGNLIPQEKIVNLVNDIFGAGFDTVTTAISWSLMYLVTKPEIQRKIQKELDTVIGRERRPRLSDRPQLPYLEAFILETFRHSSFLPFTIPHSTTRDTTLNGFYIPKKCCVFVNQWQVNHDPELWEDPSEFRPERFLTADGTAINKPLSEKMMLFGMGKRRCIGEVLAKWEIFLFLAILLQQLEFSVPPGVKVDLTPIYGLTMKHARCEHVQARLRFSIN

Lampyridae = experiment: Effect on firefly recombinant luciferase protein
Outline: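 Compound diluted in complete DMEM and incubated with recombinant firefly luciferase (1:10 000 in passive lysis buffer, 1 mg/mL BSA); activity read with SteadyLite reagent.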

Brain [9] = experiment: Half life in mouse brain at 20 mg/kg, po; assay type: ADME, organism-based; conditions: in vivo
Plasma [10] = experiment: Tmax in mouse plasma at 20 mg/kg, po; assay type: ADME, organism-based; conditions: in vivo
Brain [11] = experiment: Half life in mouse brain at 20 mg/kg, ip; assay type: ADME, organism-based; conditions: in vivo
CYP2C9 = CYP2C9 (Homo sapiens, UniProt P11712); experiment: Inhibition of CYP2C9 (unknown origin) at 10 uM; assay type: ADME
CYP2C9, sequence (P11712 whole entry): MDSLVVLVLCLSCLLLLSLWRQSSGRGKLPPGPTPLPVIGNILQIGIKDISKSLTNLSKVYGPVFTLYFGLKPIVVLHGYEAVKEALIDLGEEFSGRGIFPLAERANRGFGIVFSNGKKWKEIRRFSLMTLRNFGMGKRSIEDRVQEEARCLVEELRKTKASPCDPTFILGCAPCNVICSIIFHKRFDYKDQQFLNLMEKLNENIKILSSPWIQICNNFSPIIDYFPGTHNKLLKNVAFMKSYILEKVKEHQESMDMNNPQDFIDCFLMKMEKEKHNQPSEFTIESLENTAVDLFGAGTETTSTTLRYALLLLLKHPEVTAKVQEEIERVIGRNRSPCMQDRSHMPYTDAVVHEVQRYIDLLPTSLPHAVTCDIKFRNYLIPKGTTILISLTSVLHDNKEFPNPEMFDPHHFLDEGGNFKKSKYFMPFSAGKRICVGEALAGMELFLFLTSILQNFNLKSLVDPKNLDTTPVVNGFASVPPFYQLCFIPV

Survival motor neuron protein (Homo sapiens), sequence (Q16637 whole entry): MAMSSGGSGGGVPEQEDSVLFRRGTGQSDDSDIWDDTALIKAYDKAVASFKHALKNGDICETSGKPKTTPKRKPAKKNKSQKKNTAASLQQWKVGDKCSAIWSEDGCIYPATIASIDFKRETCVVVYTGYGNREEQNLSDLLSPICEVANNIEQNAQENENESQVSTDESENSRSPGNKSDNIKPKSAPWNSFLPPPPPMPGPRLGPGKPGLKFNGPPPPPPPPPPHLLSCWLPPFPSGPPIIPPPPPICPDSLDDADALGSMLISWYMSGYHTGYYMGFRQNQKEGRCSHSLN

Compound: O=C(Nc1ncc(C2(O)CCC2)s1)c1ccc(F)c(Cl)c1
- Activity (Renilla): inactive
- Activity (HEK293 [1]): inactive
- Activity (HEK293 [2]): Non-Toxic
- Activity [3]: 190%
- Cmax (Plasma [4]): 7660 ng/mL
- Tmax (Plasma [5]): 0.5 h
- inhibition at 10 µM (CYP2A6): < 50%
- AUC (Plasma [6]): 1641 ng·h/mL
- solubility kinetic [7]: 31 µM (≈ 10.1 µg/mL)
- Activity [8]: Active
- inhibition at 10 µM (CYP1A2): < 50%
- Activity (Lampyridae): inactive
- t1/2 (Brain [9]): 2.8 h
- Tmax (Plasma [10]): 0.5 h
- t1/2 (Brain [11]): 1.9 h
- inhibition at 10 µM (CYP2C9): < 50%
